Results reported in ChEMBL document CHEMBL4145557, “Discovery of Tirasemtiv, the First Direct Fast Skeletal Muscle Troponin Activator” (ACS Med Chem Lett, 2018).
Blank lines part the entries; values can stand above or below the compound they belong to. Activity calls are given as the source filed them. The calls are words filed in the database; no cut-off is given here.

How the values were obtained:
Oryctolagus cuniculus [1] = organism: Oryctolagus cuniculus; assay: (§1) Activation of troponin in rabbit fast skeletal muscle fibers assessed as increase in calcium stimulated activity by measuring compound concentration that produces 40% increase in myofibril ATPase activity at 25% of calcium concentration needed for maximal response by pyruvate kinase/lactate dehydrogenase-coupled based assay
Procedure, shortened: (§2)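 Myofibril ATPase rate (used as a surrogate for force), with fast-skeletal myofibrils from rabbit muscle. For cardiac and slow-skeletal activity, mixed sarcomeres combine myosin and thin-filament preparations from fast, slow or cardiac muscle. AC40 is the concentration giving a 40% increase in ATPase activity at 25% of the calcium level needed for a maximal response in control preparations. Duplicate experiments.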

Oryctolagus cuniculus [2] = organism: Oryctolagus cuniculus; assay: as §1, with “30%” for “40%”, “tension” for “myofibril ATPase activity”
Procedure, shortened: (§3)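 Skinned-fiber tension assay on a mounted fiber, measuring the force–calcium relationship. Fast fibers are rabbit psoas; slow fibers are primarily slow rabbit semimembranosus. DF30 is the concentration giving a 30% increase in tension at 25% of the calcium level needed for a maximal response in control preparations.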

[3] = Extraction ratio in human liver microsomes measured up to 90 mins by HPLC/MS/MS analysis; format: ADME, microsome; details: read-out: ERH
[4] = Extraction ratio in rat liver microsomes measured up to 90 mins by HPLC/MS/MS analysis; format: ADME, microsome; details: read-out: ERH
Cytochrome P450 1A2 [5] = molecular target: T1, Cytochrome P450 1A2 (Homo sapiens, UniProt P05177); assay: Time dependent inhibition of CYP1A2 in human liver microsomes using phenacetin as substrate preincubated for 30 mins followed by NADP addition; details: TDE = time-dependent effect
T1 sequence (P05177 whole entry): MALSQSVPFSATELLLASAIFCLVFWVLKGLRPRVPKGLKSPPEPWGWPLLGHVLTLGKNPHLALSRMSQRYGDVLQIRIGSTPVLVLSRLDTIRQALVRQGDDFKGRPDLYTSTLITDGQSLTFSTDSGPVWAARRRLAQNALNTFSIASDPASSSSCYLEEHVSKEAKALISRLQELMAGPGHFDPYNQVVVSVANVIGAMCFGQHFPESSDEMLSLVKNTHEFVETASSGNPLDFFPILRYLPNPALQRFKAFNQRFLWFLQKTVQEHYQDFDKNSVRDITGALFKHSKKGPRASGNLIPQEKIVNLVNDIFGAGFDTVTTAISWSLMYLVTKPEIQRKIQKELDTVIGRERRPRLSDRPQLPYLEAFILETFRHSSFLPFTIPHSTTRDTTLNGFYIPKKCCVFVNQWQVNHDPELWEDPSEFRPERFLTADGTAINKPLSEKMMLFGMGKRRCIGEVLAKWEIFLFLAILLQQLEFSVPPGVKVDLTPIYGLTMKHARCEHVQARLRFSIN

Cytochrome P450 1A2 [6] = molecular target: T1, Cytochrome P450 1A2; assay: Inhibition of CYP1A2 in human liver microsomes using phenacetin as substrate in presence of NADP; format: ADME
Mus musculus = assay: Volume of distribution at steady state in mouse at 1 mg/kg, po or 1 mg/kg iv via bolus by HPLC method; format: ADME, organism-based; details: in vivo
Procedure, shortened: (§4)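 Pharmacokinetics at a dose of 1 mg/kg, comparing oral and intravenous administration to derive bioavailability, clearance and steady-state volume of distribution. In rats, compounds were dosed as crystalline suspensions.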

[7] = Fraction unbound in rat plasma at 5 uM after 6 hrs by equilibrium dialysis based HPLC method; format: ADME, cell-free
[8] = Fraction unbound in human plasma at 5 uM after 6 hrs by equilibrium dialysis based HPLC method; format: ADME, cell-free
[9] = Extraction ratio in dog liver microsomes measured up to 90 mins by HPLC/MS/MS analysis; format: ADME, Canis lupus familiaris, microsome; details: read-out: ERH
[10] = Extraction ratio in mouse liver microsomes measured up to 90 mins by HPLC/MS/MS analysis; format: ADME, microsome; details: read-out: ERH
Canis familiaris = assay: Volume of distribution at steady state in Beagle dog at 1 mg/kg, po or 1 mg/kg iv via bolus by HPLC method; format: ADME, organism-based, Canis lupus familiaris; details: in vivo; procedure, shortened: as §4
[11] = (§5) Volume of distribution at steady state in Sprague-Dawley rat at 1 mg/kg, po or 1 mg/kg iv via bolus by HPLC method; format: ADME, organism-based; details: Sprague-Dawley, in vivo, read-out: Vdss; procedure, shortened: as §4
Rattus norvegicus [12] = assay: Increase in muscle force in rat extensor digitorum longus muscle dosed systemically measured every two mins by in situ live fiber activity assay; format: functional, organism-based
Rattus norvegicus [13] = assay: Oral bioavailability in Sprague-Dawley rat at 1 mg/kg by HPLC method; format: ADME, organism-based; details: in vivo; procedure, shortened: as §4
[14] = Oral bioavailability in Beagle dog at 1 mg/kg by HPLC method; format: ADME, organism-based, Canis lupus familiaris; details: in vivo; procedure, shortened: as §4
[15] = Oral bioavailability in mouse at 1 mg/kg by HPLC method; format: ADME, organism-based; details: in vivo; procedure, shortened: as §4
[16] = Apparent permeability of the compound in human Caco2 cells; format: ADME, cell-based; details: caco-2
Rattus norvegicus [17] = assay: as §5; format: ADME, organism-based; details: in vivo; procedure, shortened: as §4
Bos taurus [18] = organism: Bos taurus; assay: as §1, with “troponin C” for “troponin”, “bovine masseter slow” for “rabbit fast”; procedure, shortened: as §2
Oryctolagus cuniculus [19] = organism: Oryctolagus cuniculus; assay: Activation of troponin in rabbit primarily fast psoas muscle fibers assessed as increase in calcium level by skinned fiber assay; procedure, shortened: as §3
Oryctolagus cuniculus [20] = organism: Oryctolagus cuniculus; assay: Activation of troponin C in rabbit primarily slow semi membranosus muscle fibers assessed as increase in calcium level by skinned fiber assay; procedure, shortened: as §3
Bos taurus [21] = organism: Bos taurus; assay: as §1, with “troponin C” for “troponin”, “[…]” for “rabbit fast”, “[…] bovine cardiac” for “skeletal”; procedure, shortened: as §2

Compound: CCC(CC)n1c(=O)[nH]c2ncc(C)nc21
- EC40 (Oryctolagus cuniculus [1]): 2 µM
- EC30 (Oryctolagus cuniculus [2]): 4.4 µM

Compound: CC#Cc1cnc2[nH]c(=O)n(C(CC)CC)c2n1
- EC40 (Oryctolagus cuniculus [1]): > 49 µM

Compound: C=Cc1cnc2[nH]c(=O)n(C(CC)CC)c2n1
- hepatic extraction ratio at 1.5 h [3]: 0.5
- EC40 (Oryctolagus cuniculus [1]): 1.1 µM
- EC30 (Oryctolagus cuniculus [2]): 1.1 µM
- hepatic extraction ratio at 1.5 h [4]: > 0.7

Compound: C#Cc1cnc2nc(OC)n(C(CC)CC)c2n1
- EC40 (Oryctolagus cuniculus [1]): > 39.2 µM

Compound: C#Cc1cnc2oc(=O)n(C(CC)CC)c2n1
- EC40 (Oryctolagus cuniculus [1]): > 39.2 µM

Compound: CC[C@H](C)n1c(O)nc2ncc(Br)nc21
- hepatic extraction ratio at 1.5 h [3]: < 0.2
- hepatic extraction ratio at 1.5 h [4]: 0.3

Compound: CCC(CC)n1c(=O)[nH]c2ncc(C(F)(F)F)nc21
- EC40 (Oryctolagus cuniculus [1]): 11.3 µM

Compound: CCC(CC)n1c(=O)[nH]c2ncc(C#N)nc21
- EC40 (Oryctolagus cuniculus [1]): 36.3 µM

Compound: CCC(CC)n1c(O)nc2ncc(C(F)(F)F)nc21
- hepatic extraction ratio at 1.5 h [3]: < 0.2
- hepatic extraction ratio at 1.5 h [4]: 0.2

Compound: C#Cc1cnc2nc(O)n(C(CC)CC)c2n1 [TIRASEMTIV]
- inhibition (INH) (Cytochrome P450 1A2 [5]): Tde
- IC50 (Cytochrome P450 1A2 [6]): 20 µM
- hepatic extraction ratio at 1.5 h [3]: < 0.2
- Vdss (Mus musculus): 1 L/kg
- Fu [7]: 6.9%
- EC40 (Oryctolagus cuniculus [1]): 0.1 µM
- Fu [8]: 1.9%
- EC30 (Oryctolagus cuniculus [2]): 0.3 µM
- hepatic extraction ratio at 1.5 h [9]: < 0.21
- hepatic extraction ratio at 1.5 h [10]: 0.24
- Vdss (Canis familiaris): 1.7 L/kg
- Vd [11]: 0.8 to 2.6 L/kg
- Activity (Rattus norvegicus [12]): Dose-dependent effect
- F (Rattus norvegicus [13]): 98%
- hepatic extraction ratio at 1.5 h [4]: 0.26 to 0.3
- bioavailability [14]: 93%
- bioavailability [15]: 43%
- Papp [16]: > 50 ×10⁻⁶ cm/s

Compound: CCC(CC)n1c(O)nc2ncc(Br)nc21
- hepatic extraction ratio at 1.5 h [3]: < 0.2
- Fu [7]: 1.3%
- Fu [8]: 0.5%
- Vdss (Rattus norvegicus [17]): 6.5 L/kg
- F (Rattus norvegicus [13]): 62%
- hepatic extraction ratio at 1.5 h [4]: 0.4

Compound: CCC(CC)n1c(O)nc2ncc(OC)nc21
- hepatic extraction ratio at 1.5 h [3]: < 0.2
- hepatic extraction ratio at 1.5 h [4]: > 0.7

Compound: CCC(CC)n1c(=O)[nH]c2nccnc21
- EC40 (Oryctolagus cuniculus [1]): 14 µM

Compound: O=c1[nH]c2ncc(Br)nc2n1C1CCCCC1
- EC40 (Oryctolagus cuniculus [1]): 10 µM

Compound: CCC(CC)n1c(O)nc2ncc(C)nc21
- hepatic extraction ratio at 1.5 h [3]: < 0.2
- hepatic extraction ratio at 1.5 h [4]: 0.7

Compound: CCC(CC)n1c(O)nc2ncc(C#N)nc21
- hepatic extraction ratio at 1.5 h [3]: < 0.2
- hepatic extraction ratio at 1.5 h [4]: < 0.2

Compound: CC(C)(C)n1c(O)nc2ncc(Br)nc21
- hepatic extraction ratio at 1.5 h [3]: 0.2
- hepatic extraction ratio at 1.5 h [4]: 0.3

The remaining lines, values ahead:

- hepatic extraction ratio at 1.5 h [3]: < 0.3
- hepatic extraction ratio at 1.5 h [4]: 0.5
Compound: C[C@@H](c1ccccc1)n1c(O)nc2ncc(Br)nc21

- EC40 (Oryctolagus cuniculus [1]): 1 µM
- EC30 (Oryctolagus cuniculus [2]): 5.1 µM
Compound: CC[C@H](C)n1c(=O)[nH]c2ncc(Br)nc21

- EC40 (Oryctolagus cuniculus [1]): 2.6 µM
- EC30 (Oryctolagus cuniculus [2]): 3.8 µM
Compound: CSc1cnc2[nH]c(=O)n([C@@H](C)c3ccccc3)c2n1

- EC40 (Oryctolagus cuniculus [1]): > 49 µM
Compound: C[C@H](c1ccccc1)n1c(=O)[nH]c2ncc(-c3ccco3)nc21

- EC40 (Oryctolagus cuniculus [1]): > 49 µM
Compound: C[C@@H](c1ccccc1)n1c(=O)[nH]c2ncc(C#N)nc21

- EC40 (Oryctolagus cuniculus [1]): 0.3 µM
- EC30 (Oryctolagus cuniculus [2]): 0.4 µM
Compound: CCC(CC)n1c(=O)[nH]c2ncc(Br)nc21

- EC40 (Oryctolagus cuniculus [1]): > 49 µM
Compound: C[C@@H](c1ccccc1)n1c(=O)[nH]c2ncc(S(C)(=O)=O)nc21

- EC40 (Oryctolagus cuniculus [1]): > 49 µM
Compound: O=c1[nH]c2ncc(-c3ccco3)nc2n1Cc1ccccc1

- EC40 (Oryctolagus cuniculus [1]): 0.8 µM
- EC30 (Oryctolagus cuniculus [2]): 4.6 µM
Compound: CC(C)(C)n1c(=O)[nH]c2ncc(Br)nc21

- EC40 (Oryctolagus cuniculus [1]): > 49 µM
Compound: C[C@@H](c1ccccc1)n1c(=O)[nH]c2ncc(-c3ccccc3)nc21

- EC40 (Oryctolagus cuniculus [1]): 3.5 µM
- EC30 (Oryctolagus cuniculus [2]): 4.6 µM
Compound: C=Cc1cnc2[nH]c(=O)n([C@@H](C)c3ccccc3)c2n1

- EC40 (Oryctolagus cuniculus [1]): 1.6 µM
- EC30 (Oryctolagus cuniculus [2]): 3 µM
Compound: C[C@@H](c1ccccc1)n1c(=O)[nH]c2ncc(Br)nc21

- EC40 (Oryctolagus cuniculus [1]): 8.9 µM
Compound: COc1cnc2[nH]c(=O)n([C@@H](C)c3ccccc3)c2n1

- EC40 (Oryctolagus cuniculus [1]): 21.8 µM
Compound: CCc1cnc2[nH]c(=O)n([C@@H](C)c3ccccc3)c2n1

- EC40 (Oryctolagus cuniculus [1]): > 49 µM
Compound: O=c1[nH]c2ncc(Br)nc2n1C1CC1

- hepatic extraction ratio at 1.5 h [3]: < 0.2
- Fu [7]: 1.1%
- EC40 (Oryctolagus cuniculus [1]): 0.5 µM
- Fu [8]: 0.8%
- EC30 (Oryctolagus cuniculus [2]): 0.6 µM
- Vdss (Rattus norvegicus [17]): 3.4 L/kg
- F (Rattus norvegicus [13]): 100%
- hepatic extraction ratio at 1.5 h [4]: 0.4
Compound: CCC(CC)n1c(=O)[nH]c2ncc(Cl)nc21

- EC40 (Oryctolagus cuniculus [1]): 6 µM
- EC30 (Oryctolagus cuniculus [2]): 2.2 µM
Compound: CC(C)n1c(=O)[nH]c2ncc(Br)nc21

- EC40 (Oryctolagus cuniculus [1]): 7 µM
- EC30 (Oryctolagus cuniculus [2]): 30.6 µM
- EC40 (Bos taurus [18]): > 39 µM
- Activity (Oryctolagus cuniculus [19]): Active
- Activity (Oryctolagus cuniculus [20]): inactive
- EC40 (Bos taurus [21]): > 49 µM
Compound: C[C@@H](c1ccccc1)n1c(=O)[nH]c2ncc(-c3ccco3)nc21

- EC40 (Oryctolagus cuniculus [1]): 2.2 µM
Compound: CCC(CC)n1c(=O)[nH]c2ncc(OC)nc21

- EC40 (Oryctolagus cuniculus [1]): > 49 µM
Compound: CC(=O)c1cnc2nc(O)n([C@@H](C)c3ccccc3)c2n1
